What all share (assay type): functional
One test relates to Listeria monocytogenes. The test is described as follows: Antimicrobial activity against Listeria monocytogenes ATCC 19111 assessed as growth inhibition rate at 13.56 mg/l after 72 hr by spectrophotometry. The following applies: ATCC 19111, 72 h, read-out: GI. The method, boiled down:
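L. monocytogenes was grown at 30 °C in tryptic soy broth, subcultured for 18 h, and exposed to pure volatile compounds (>95% purity). Growth was followed by Bioscreen C optical density every 24 h for 72 h against a 10% Tween 80 control.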

The test system of another test is Vibrio parahaemolyticus. The test is described as follows: Antimicrobial activity against Vibrio parahaemolyticus ATCC 33844 assessed as growth inhibition rate at 13.56 mg/l after 72 hr by spectrophotometry. The following applies: ATCC 33844, 72 h, read-out: GI.
Another test deals with Salmonella typhimurium. The test is described as follows: Antimicrobial activity against Salmonella enterica subsp. enterica serovar Typhimurium ATCC 14028 assessed as growth inhibition rate at 13.56 mg/l after 72 hr by spectrophotometry. The following applies: ATCC 14028, 72 h, read-out: GI. An outline of the steps:
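Salmonella Typhimurium ATCC 14028 grown in nutrient broth at 30 °C, precultured 24 h, then subcultured 1:100 for 18 h before testing. Single volatile compounds (>95% pure) were added. OD was read every 24 h over 72 h in a Bioscreen C, with 10% Tween 80 as the comparison control.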

A further test concerns Escherichia coli. The test is described as follows: Antimicrobial activity against Escherichia coli O157:H7 ATCC 43894 assessed as growth inhibition rate at 13.56 mg/l after 72 hr by spectrophotometry. As to conditions: O157:H7 ATCC 43894, 72 h, read-out: GI.
A further test deals with Staphylococcus aureus. Briefly: Antimicrobial activity against Staphylococcus aureus ATCC 25923 assessed as growth inhibition rate at 13.56 mg/l after 72 hr by spectrophotometry. The following applies: ATCC 25923, 72 h, read-out: GI.
The next test relates to Bacillus cereus. Briefly: Antimicrobial activity against Bacillus cereus ATCC 11778 assessed as growth inhibition rate at 13.56 mg/l after 72 hr by spectrophotometry. The following applies: ATCC 11778, 72 h, read-out: GI. An outline of the steps: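 Pure volatile compounds (purity >95%; one at 90%) were tested against B. cereus ATCC 11778. The strain was grown at 30 °C in nutrient broth for 24 h, then subcultured for 18 h. Optical density was read in a Bioscreen C every 24 h for 72 h, with 10% Tween 80 as the control.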

With `CCC/C=C/CO`, the inhibition of growth at 13.56 µg/mL with Listeria monocytogenes worked out at 19.2%; in the test with Vibrio parahaemolyticus, 38.6%; with Salmonella typhimurium, 29.1%; with Escherichia coli it was 31.8%; with Staphylococcus aureus, 29.5%; with Bacillus cereus it was 52.5%.
